# Test results from ChEMBL document CHEMBL4715736, “Identification of anticancer agents based on the thieno[2,3-b]pyridine and 1H-pyrazole molecular scaffolds” (2016).
# How the values were obtained:
# Format in all cases: functional
# [1] = system: NCI/ADR-RES; experiment: Growth inhibition of human NCI/ADR-RES cells assessed as cell growth at 0.1 uM incubated for 48 hrs by sulforhodamine B assay relative to control; settings: read-out: Activity
# [2] = system: M14; experiment: Growth inhibition of human M14 cells assessed as cell growth at 0.01 uM incubated for 48 hrs by sulforhodamine B assay relative to control; settings: read-out: Activity
# [3] = system: OVCAR-4; experiment: Growth inhibition of human OVCAR-4 cells incubated for 48 hrs by sulforhodamine B assay
# Summary of the method: (§1)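 NCI DTP 60-line human tumour panel. Dose-response curves were run only for ligands active in the initial 10 µM screen. GI50 (concentration giving 50% of maximal inhibition of proliferation) and TGI (concentration giving total growth inhibition) were derived from these curves.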
# [4] = system: MDA-MB-231; experiment: Growth inhibition of human MDA-MB-231 cells assessed as cell growth at 0.1 uM incubated for 48 hrs by sulforhodamine B assay relative to control; settings: read-out: Activity
# [5] = system: NCI-H460; experiment: Growth inhibition of human NCI-H460 cells incubated for 48 hrs by sulforhodamine B assay
# Summary of the method: (§2)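 NCI60 panel at the NCI Developmental Therapeutics Program. Only compounds active in the 10 µM screen went to dose-response testing. GI50, the concentration giving 50% of maximal inhibition of proliferation, and TGI, the concentration giving total growth inhibition, were derived from the dose-response curves.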
# [6] = system: HOP-62; experiment: Growth inhibition of human HOP-62 cells incubated for 48 hrs by sulforhodamine B assay; summary of the method: as §2
# [7] = system: HCT-116; experiment: Growth inhibition of human HCT-116 cells assessed as cell growth at 1 uM incubated for 48 hrs by sulforhodamine B assay relative to control; settings: read-out: Activity
# [8] = system: NCI-H23; experiment: Growth inhibition of human NCI-H23 cells assessed as cell growth at 0.01 uM incubated for 48 hrs by sulforhodamine B assay relative to control; settings: read-out: Activity
# [9] = system: MCF7; experiment: Growth inhibition of human MCF7 cells assessed as cell growth at 100 uM incubated for 48 hrs by sulforhodamine B assay relative to control; settings: read-out: Activity
# [10] = system: MDA-MB-435; experiment: Growth inhibition of human MDA-MB-435 cells incubated for 48 hrs by sulforhodamine B assay; summary of the method: as §2
# [11] = system: UACC-257; experiment: Growth inhibition of human UACC-257 cells assessed as cell growth at 100 uM incubated for 48 hrs by sulforhodamine B assay relative to control; settings: read-out: Activity
# [12] = system: RXF 393; experiment: Growth inhibition of human RXF 393 cells assessed as cell growth at 0.1 uM incubated for 48 hrs by sulforhodamine B assay relative to control; settings: read-out: Activity
# [13] = system: MDA-MB-468; experiment: Growth inhibition of human MDA-MB-468 cells assessed as cell growth at 0.1 uM incubated for 48 hrs by sulforhodamine B assay relative to control; settings: read-out: Activity
# [14] = system: RPMI-8226; experiment: Growth inhibition of human RPMI-8226 cells assessed as cell growth at 100 uM incubated for 48 hrs by sulforhodamine B assay relative to control; settings: read-out: Activity
# [15] = system: NCI-H226; experiment: Growth inhibition of human NCI-H226 cells assessed as cell growth at 0.1 uM incubated for 48 hrs by sulforhodamine B assay relative to control; settings: read-out: Activity
# [16] = system: PC-3; experiment: Growth inhibition of human PC-3 cells assessed as cell growth at 1 uM incubated for 48 hrs by sulforhodamine B assay relative to control; settings: read-out: Activity
# [17] = system: SNB-19; experiment: Growth inhibition of human SNB-19 cells assessed as cell growth at 100 uM incubated for 48 hrs by sulforhodamine B assay relative to control; settings: read-out: Activity
# [18] = system: UACC-62; experiment: Growth inhibition of human UACC-62 cells incubated for 48 hrs by sulforhodamine B assay; summary of the method: as §1
# [19] = system: UACC-62; experiment: Growth inhibition of human UACC-62 cells assessed as cell growth at 100 uM incubated for 48 hrs by sulforhodamine B assay relative to control; settings: read-out: Activity
# [20] = system: CAKI-1; experiment: Growth inhibition of human CAKI-1 cells assessed as cell growth at 100 uM incubated for 48 hrs by sulforhodamine B assay relative to control; settings: read-out: Activity
# Summary of the method: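 NCI Developmental Therapeutics Program NCI60 panel. Compounds that were active in the 10 µM one-dose screen went on to dose–response testing. Growth at each concentration is expressed relative to untreated control (100%). GI50 (concentration giving 50% of maximal inhibition of proliferation) and TGI (concentration giving total growth inhibition) were derived from the curves.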
# [21] = system: SK-MEL-5; experiment: Growth inhibition of human SK-MEL-5 cells incubated for 48 hrs by sulforhodamine B assay; summary of the method: as §1
# [22] = system: T47D; experiment: Growth inhibition of human T47D cells assessed as cell growth at 1 uM incubated for 48 hrs by sulforhodamine B assay relative to control; settings: read-out: Activity
# [23] = system: K562; experiment: Growth inhibition of human K562 cells incubated for 48 hrs by sulforhodamine B assay; summary of the method: as §2
# [24] = system: HCT-15; experiment: Growth inhibition of human HCT-15 cells assessed as cell growth at 100 uM incubated for 48 hrs by sulforhodamine B assay relative to control; settings: read-out: Activity
# [25] = system: SF-268; experiment: Growth inhibition of human SF-268 cells assessed as cell growth at 0.1 uM incubated for 48 hrs by sulforhodamine B assay relative to control; settings: read-out: Activity
# [26] = system: PC-3; experiment: Growth inhibition of human PC-3 cells assessed as cell growth at 100 uM incubated for 48 hrs by sulforhodamine B assay relative to control; settings: read-out: Activity
# [27] = system: MDA-MB-231; experiment: Growth inhibition of human MDA-MB-231 cells assessed as cell growth at 0.01 uM incubated for 48 hrs by sulforhodamine B assay relative to control; settings: read-out: Activity
# [28] = system: NCI-H226; experiment: Growth inhibition of human NCI-H226 cells assessed as cell growth at 1 uM incubated for 48 hrs by sulforhodamine B assay relative to control; settings: read-out: Activity
# [29] = system: NCI-H522; experiment: Growth inhibition of human NCI-H522 cells assessed as cell growth at 0.1 uM incubated for 48 hrs by sulforhodamine B assay relative to control; settings: read-out: Activity
# [30] = system: M14; experiment: Growth inhibition of human M14 cells incubated for 48 hrs by sulforhodamine B assay; summary of the method: as §2
# [31] = system: SR; experiment: Growth inhibition of human SR cells assessed as cell growth at 100 uM incubated for 48 hrs by sulforhodamine B assay relative to control; settings: read-out: Activity
# [32] = system: RXF 393; experiment: Growth inhibition of human RXF 393 cells assessed as cell growth at 100 uM incubated for 48 hrs by sulforhodamine B assay relative to control; settings: read-out: Activity
# [33] = read-out: LC50 (the source's name)
smiles,measurement,setting,value
CN1CCc2nc3sc(C(N)=O)c(N)c3c(-c3cccs3)c2C1,growth at 0.1 µM,[1],96%
same,growth at 0.01 µM,[2],107%
same,GI50,[3],7.38 µM
same,TGI,[3],> 100 µM
same,CC50,[3]; [33],> 100 µM
same,growth at 0.1 µM,[4],109%
same,GI50,[5],3.71 µM
same,LC50,[5],> 100 µM
same,TGI,[5],> 100 µM
same,GI50,[6],3.27 µM
same,LC50,[6],> 100 µM
same,TGI,[6],> 100 µM
same,growth at 1 µM,[7],75%
same,growth at 0.01 µM,[8],97%
same,growth at 100 µM,[9],11%
same,GI50,[10],3.13 µM
same,TGI,[10],> 100 µM
same,CC50,[10]; [33],> 100 µM
same,growth at 100 µM,[11],3%
same,growth at 0.1 µM,[12],85%
same,growth at 0.1 µM,[13],82%
same,growth at 100 µM,[14],1%
same,growth at 0.1 µM,[15],89%
same,growth at 1 µM,[16],106%
same,growth at 100 µM,[17],14%
same,GI50,[18],2.38 µM
same,LC50,[18],72.2 µM
same,TGI,[18],6.56 µM
same,growth at 100 µM,[19],-55%
same,growth at 100 µM,[20],7%
same,GI50,[21],1.43 µM
same,LC50,[21],> 100 µM
same,TGI,[21],5.24 µM
same,growth at 1 µM,[22],84%
same,GI50,[23],4.99 µM
same,LC50 (concentration killing 50% of cells),[23],> 100 µM
same,TGI,[23],> 100 µM
same,growth at 100 µM,[24],6%
same,growth at 0.1 µM,[25],110%
same,growth at 100 µM,[26],6%
same,growth at 0.01 µM,[27],106%
same,growth at 1 µM,[28],88%
same,growth at 0.1 µM,[29],100%
same,GI50,[30],4.19 µM
same,LC50 (concentration killing 50% of cells),[30],> 100 µM
same,TGI,[30],19.4 µM
same,growth at 100 µM,[31],-19%
same,growth at 100 µM,[32],-46%
